Data from ChEMBL document CHEMBL1255273, “Subacute toxicity of colistin methanesulfonate in rats: comparison of various intravenous dosage regimens” (Antimicrob Agents Chemother, 2008).

Key:
Conditions in all cases: in vivo
Rattus norvegicus [1] = assay: Nephrotoxicity in Sprague-Dawley rat assessed as occurrence of moderate protein/cellular casts in proximal tubule at 30 mg/kg, iv every 12 hrs for 7 days; assay type: toxicity, organism-based; parameters: dose 30 mg/kg, route intravenous
Method in brief: (§1)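 Sprague-Dawley rats (6 to 8 weeks old) were dosed for 7 days via a jugular vein cannula at 20 mg/kg/8 h (n = 9) or 30 mg/kg/12 h (n = 11), with a saline placebo group (n = 8). Kidneys were examined histologically post mortem by a blinded histologist. Lesion severity was graded 1+ (mild), 2+ (moderate) or 3+ (severe), and the number of animals showing each lesion was counted.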

Rattus norvegicus [2] = assay: Toxicity in Sprague-Dawley rat assessed as effect on water consumption at 20 mg/kg, iv every 8 hrs for 7 days; assay type: organism-based; parameters: dose 20 mg/kg, route intravenous
Method in brief: (§2)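 Daily cage-side observations covered food and water intake, body weight, body surface temperature and general well-being. Sprague-Dawley rats (6 to 8 weeks old) were dosed via a jugular vein cannula for 7 days, with a saline placebo control. Groups were compared by analysis of variance.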

Rattus norvegicus [3] = assay: Neurotoxicity in Sprague-Dawley rat assessed as effect on forelimb grip strength at 20 mg/kg, iv every 8 hrs for 7 days; assay type: toxicity, organism-based; parameters: dose 20 mg/kg, route intravenous
Method in brief: (§3)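 Forelimb grip strength was tested daily using a horizontal retort stand. Each rat had to hang from the horizontal beam holding its own body weight to pass. Rats (Sprague-Dawley, 6 to 8 weeks old) were dosed via a jugular vein cannula for 7 days, with a saline placebo control.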

Rattus norvegicus [4] = assay: Nephrotoxicity in Sprague-Dawley rat assessed as occurrence of mild interstitial nephritis at 30mg/kg, iv every 12 hrs for 7 days; assay type: toxicity, organism-based; method in brief: as §1
Rattus norvegicus [5] = assay: Nephrotoxicity in Sprague-Dawley rat assessed as occurrence of severe intracellular mineralization at 150 mg/kg, iv every 12 hrs for 7 days; assay type: toxicity, organism-based; parameters: dose 150 mg/kg, route intravenous
Rattus norvegicus [6] = assay: Nephrotoxicity in Sprague-Dawley rat assessed as occurrence of severe cortical proximal convoluted tubule necrosis at 150 mg/kg, iv every 12 hrs for 7 days; assay type: toxicity, organism-based; parameters: dose 150 mg/kg, route intravenous
Rattus norvegicus [7] = assay: Toxicity in Sprague-Dawley rat assessed as effect on water consumption at 30 mg/kg, iv every 12 hrs for 7 days; assay type: organism-based; parameters: dose 30 mg/kg, route intravenous; method in brief: as §2
Rattus norvegicus [8] = assay: Nephrotoxicity in Sprague-Dawley rat assessed as occurrence of severe protein/cellular casts in proximal tubule at 30 mg/kg, iv every 12 hrs for 7 days; assay type: toxicity, organism-based; parameters: dose 30 mg/kg, route intravenous; method in brief: as §1
Rattus norvegicus [9] = assay: Neurotoxicity in Sprague-Dawley rat assessed as effect on motor control at 30 mg/kg, iv every 12 hrs for 7 days; assay type: toxicity, organism-based; parameters: dose 30 mg/kg, route intravenous
Method in brief: (§4)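 Motor control was tested daily by requiring each rat to walk for 5 min on a rotarod treadmill. Sprague-Dawley rats (6 to 8 weeks old) were dosed via a jugular vein cannula for 7 days, with a saline placebo control.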

Rattus norvegicus [10] = assay: Nephrotoxicity in Sprague-Dawley rat assessed as occurrence of mild cortical proximal convoluted tubule necrosis at 30 mg/kg, iv every 12 hrs for 7 days; assay type: toxicity, organism-based; parameters: dose 30 mg/kg, route intravenous; method in brief: as §1
Rattus norvegicus [11] = assay: Nephrotoxicity in Sprague-Dawley rat assessed as occurrence of mild nuclear pyknosis at 30 mg/kg, iv every 12 hrs for 7 days; assay type: toxicity, organism-based; parameters: dose 30 mg/kg, route intravenous; method in brief: as §1
Rattus norvegicus [12] = assay: Nephrotoxicity in Sprague-Dawley rat assessed as occurrence of severe protein/cellular casts in proximal tubule at 150 mg/kg, iv every 12 hrs for 7 days; assay type: toxicity, organism-based; parameters: dose 150 mg/kg, route intravenous
Rattus norvegicus [13] = assay: Nephrotoxicity in Sprague-Dawley rat assessed as occurrence of severe pallor of outer stripe of proximal tubule at 30 mg/kg, iv every 12 hrs for 7 days; assay type: toxicity, organism-based; parameters: dose 30 mg/kg, route intravenous; method in brief: as §1
Rattus norvegicus [14] = assay: Toxicity in Sprague-Dawley rat assessed as effect on food uptake at 30 mg/kg, iv every 12 hrs for 7 days; assay type: organism-based; parameters: dose 30 mg/kg, route intravenous; method in brief: as §2
Rattus norvegicus [15] = assay: Nephrotoxicity in Sprague-Dawley rat assessed as occurrence of moderate cortical proximal convoluted tubule necrosis at 30 mg/kg, iv every 12 hrs for 7 days; assay type: toxicity, organism-based; parameters: dose 30 mg/kg, route intravenous; method in brief: as §1
Rattus norvegicus [16] = assay: Neurotoxicity in Sprague-Dawley rat assessed as decreased locomotor activity at 30 mg/kg, iv every 12 hrs for 6 days relative to control; assay type: toxicity, organism-based; parameters: dose 30 mg/kg, route intravenous
Method in brief: (§5)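 Locomotor activity was recorded daily with a photobeam activity meter as part of a functional screening battery. Sprague-Dawley rats (6 to 8 weeks old) received 30 mg/kg/12 h via a jugular vein cannula for 7 days (n = 11), compared with saline placebo (n = 8). The treatment day was reported for each comparison.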

Rattus norvegicus [17] = assay: Toxicity in Sprague-Dawley rat assessed as effect on body surface temperature at 20 mg/kg, iv every 8 hrs for 7 days; assay type: organism-based; parameters: dose 20 mg/kg, route intravenous; method in brief: as §2
Rattus norvegicus [18] = assay: Nephrotoxicity in Sprague-Dawley rat assessed as occurrence of mild protein/cellular casts in proximal tubule at 20 mg/kg, iv every 8 hrs for 7 days; assay type: toxicity, organism-based; parameters: dose 20 mg/kg, route intravenous; method in brief: as §1
Rattus norvegicus [19] = assay: Toxicity in Sprague-Dawley rat assessed as effect on body surface temperature at 30 mg/kg, iv every 12 hrs for 7 days; assay type: organism-based; parameters: dose 30 mg/kg, route intravenous; method in brief: as §2
Rattus norvegicus [20] = assay: Toxicity in Sprague-Dawley rat assessed as effect on food uptake at 20 mg/kg, iv every 8 hrs for 7 days; assay type: organism-based; parameters: dose 20 mg/kg, route intravenous; method in brief: as §2
Rattus norvegicus [21] = assay: Nephrotoxicity in Sprague-Dawley rat assessed as occurrence of mild protein/cellular casts in proximal tubule at 30 mg/kg, iv every 12 hrs for 7 days; assay type: toxicity, organism-based; parameters: dose 30 mg/kg, route intravenous; method in brief: as §1
Rattus norvegicus [22] = assay: Nephrotoxicity in Sprague-Dawley rat assessed as occurrence of severe nuclear pyknosis at 150 mg/kg, iv every 12 hrs for 7 days; assay type: toxicity, organism-based; parameters: dose 150 mg/kg, route intravenous
Rattus norvegicus [23] = assay: Neurotoxicity in Sprague-Dawley rat assessed as effect on forelimb grip strength at 30 mg/kg, iv every 12 hrs for 7 days; assay type: toxicity, organism-based; parameters: dose 30 mg/kg, route intravenous; method in brief: as §3
Rattus norvegicus [24] = assay: Neurotoxicity in Sprague-Dawley rat assessed as effect on motor control at 20 mg/kg, iv every 8 hrs for 7 days; assay type: toxicity, organism-based; parameters: dose 20 mg/kg, route intravenous; method in brief: as §4
Rattus norvegicus [25] = assay: Neurotoxicity in Sprague-Dawley rat assessed as decreased locomotor activity at 30 mg/kg, iv every 12 hrs for 2 days relative to control; assay type: toxicity, organism-based; parameters: dose 30 mg/kg, route intravenous; method in brief: as §5

## COLISTIMETHATE SODIUM
Rattus norvegicus [1]
  Activity: Toxic
Rattus norvegicus [2]
  Activity: Non-toxic
Rattus norvegicus [3]
  Activity: Non-toxic
Rattus norvegicus [4]
  Activity: Toxic
Rattus norvegicus [5]
  Activity: Toxic
Rattus norvegicus [6]
  Activity: Toxic
Rattus norvegicus [7]
  Activity: Non-toxic
Rattus norvegicus [8]
  Activity: Toxic
Rattus norvegicus [9]
  Activity: Non-toxic
Rattus norvegicus [10]
  Activity: Toxic
Rattus norvegicus [11]
  Activity: Toxic
Rattus norvegicus [12]
  Activity: Toxic
Rattus norvegicus [13]
  Activity: Toxic
Rattus norvegicus [14]
  Activity: Non-toxic
Rattus norvegicus [15]
  Activity: Toxic
Rattus norvegicus [16]
  Activity: Toxic
Rattus norvegicus [17]
  Activity: Non-toxic
Rattus norvegicus [18]
  Activity: Toxic
Rattus norvegicus [19]
  Activity: Non-toxic
Rattus norvegicus [20]
  Activity: Non-toxic
Rattus norvegicus [21]
  Activity: Toxic
Rattus norvegicus [22]
  Activity: Toxic
Rattus norvegicus [23]
  Activity: Non-toxic
Rattus norvegicus [24]
  Activity: Non-toxic
Rattus norvegicus [25]
  Activity: Toxic
